Screens from PubChem.
TAAR1 antagonist – antagonists of human TAAR1 | AID 624466 | CHO RD-HGA16 TAAR1, Fluo-8 calcium fluorescence, antagonist | 360,000 compounds, 1.5% hits | inhibition, % at 3 µM;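 active means inhibition above a per-plate cutoff, the mean inhibition of test compounds on that plate plus 3 SD, cut at about 49% in these data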
Target sequence (Q96RJ0 whole entry, looked up): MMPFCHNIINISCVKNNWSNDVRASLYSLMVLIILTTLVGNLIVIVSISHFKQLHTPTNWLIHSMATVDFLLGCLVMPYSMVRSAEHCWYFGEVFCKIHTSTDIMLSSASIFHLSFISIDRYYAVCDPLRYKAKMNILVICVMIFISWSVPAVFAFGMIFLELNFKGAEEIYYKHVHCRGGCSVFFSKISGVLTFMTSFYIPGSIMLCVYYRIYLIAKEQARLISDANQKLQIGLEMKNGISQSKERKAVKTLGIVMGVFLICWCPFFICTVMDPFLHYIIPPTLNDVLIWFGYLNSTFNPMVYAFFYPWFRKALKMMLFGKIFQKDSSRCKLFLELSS
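Test system: hTAAR1-expressing CHO RD-HGA16 cells, Gα16-coupled; Probe or stimulus: EC80 β-phenethylamine stimulus; Compound dosing: single nominal final test compound concentration of 3 µM; Timing: 140 s kinetic read after compound, 140 s after agonist; Signal: Fluo-8 calcium-sensitive fluorescence; Measure: % inhibition of agonist calcium response; Controls: DMSO and EC80 PEA controls.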
OX1R antag-1 – human HCRTR1 antagonism. CHO/OX1R cells, Fluo-8 calcium fluorescence, orexin A. inhibition, % at 5 µM. 330,000 compounds, 0.43% hits;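 active means inhibition above its plate's threshold, mean inhibition of all tested compounds on the plate plus 3 SD, cut at about 37% in these data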
Target sequence (O43613 whole entry, looked up): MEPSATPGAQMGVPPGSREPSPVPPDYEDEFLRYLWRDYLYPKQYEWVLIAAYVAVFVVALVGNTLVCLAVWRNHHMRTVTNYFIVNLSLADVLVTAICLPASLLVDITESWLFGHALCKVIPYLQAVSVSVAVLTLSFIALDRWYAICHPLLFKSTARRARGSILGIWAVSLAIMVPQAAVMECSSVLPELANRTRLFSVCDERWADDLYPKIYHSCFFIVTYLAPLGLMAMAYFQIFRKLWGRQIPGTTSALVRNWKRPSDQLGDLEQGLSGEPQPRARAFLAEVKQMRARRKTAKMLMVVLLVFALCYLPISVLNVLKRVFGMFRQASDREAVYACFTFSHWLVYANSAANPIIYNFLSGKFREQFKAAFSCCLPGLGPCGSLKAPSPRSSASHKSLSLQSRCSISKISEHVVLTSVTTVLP
OX1R antag-2 – OX1R (human) antagonism | OX1R-expressing cells, FRET antagonist read-out | AID 485270 | inhibition, % at 6.6 µM | 330,000 compounds, 1.8% hits | O43613; in the data active means inhibition mostly above about 38%, no sharp cut-off; inactive means mostly below about 40%
TAAR1 agonist – human TAAR1 agonism; Q96RJ0; CHO RD-HGA16 TAAR1, Fluo-8 calcium fluorescence; vehicle wells 0%, saturating PEA agonist 100%; activation, % at 3 µM; 360,000 compounds, 0.99% hits; AID 624467;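 active means activation above the mean activation of all test compounds in the run plus 3 SD, cut at about 38% in these data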
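Test system: RD-HGA16 (CHO) cells co-expressing Gα16 and hTAAR1 | Doses: Single dose, 3 µM | Schedule: 17-24 h seeding, 75 min 37 °C dye, 30 min RT | Evaluation: % activation from peak over basal fluorescence ratio, DMSO-to-PEA scaled | Technique: Kinetic Fluo-8 calcium fluorescence | Benchmarks: Low control DMSO, high control PEA (EC100)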
CHO parental Ca – counter-screen: ATP calcium response change in parental CHO cells; parental CHO-K1, ATP-induced calcium, Fluo-8 fluorescence; 330,000 compounds, 0.63% hits; inhibition, % at 5.6 µM; AID 463079;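 active means inhibition above that plate's mean sample inhibition plus 3 SD, cut at about 26% in these data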
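Assay system: parental CHO cells; Read-out basis: percent inhibition of ATP-evoked calcium rise, normalized to controls; Benchmarks: ATP and no-ATP DMSO wells; Compound dosing: single nominal dose of 5.6 µM per compound; Signal: Fluo-8 calcium dye fluorescence; Also added: ATP as calcium-mobilizing challenge; Repeats: singlicate.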
Each line names hits and unclear results; the compound was inactive in the other large screens. Compounds with a hit are over-represented: about 4% of the library has one in this group of screens.

O=C1NC(Cc2ccc(O)cc2)c2nc3ccc(F)cc3c(=O)n2-c2cc3ccccc3cc21 (stereo not given)	TAAR1 antagonist 50.3 (no result: OX1R antag-1, OX1R antag-2, CHO parental Ca)
Clc1ccccc1-c1nc2nc3ccccc3nc2n1-c1ccc2c(c1)OCO2	TAAR1 antagonist 49
O=C(CC(c1ccco1)S(=O)(=O)c1ccccc1)c1ccccc1 (stereo not given)	none
COc1ccccc1-c1nc2c(c(SCC(=O)N3CCCCC3)n1)Cc1c(CO)cnc(C)c1O2	TAAR1 antagonist 54
Cc1cccc(-c2cc3nc(C)cc(NCCCN(C)C)n3n2)c1	none
Cn1ncc(Br)c1C(=O)N/N=C/c1cccc(OC2CSC2)c1	none
CN(C)S(=O)(=O)Oc1cccc(C(=O)Nc2ccc(Cl)c(Cl)c2)c1	TAAR1 antagonist 60.5, TAAR1 agonist 40.6
C[C@@H]1CNC(=O)c2c(C(=O)N(C)Cc3ccccc3)ncn21	none (no result: OX1R antag-1, OX1R antag-2, CHO parental Ca)
CC(C)CCNC(=O)C1CC(c2ccc(C(F)(F)F)cc2)=NO1 (stereo not given)	CHO parental Ca 52.4
CC(=O)N(C)c1ccc(N=Nc2c(C)[nH]n(-c3ccccc3)c2=O)cc1	none
CCOC(=O)[C@]12CCCC=C1N(Cc1ccc(Cl)cc1Cl)C(=O)[C@H](CC(=O)NCCc1ccccc1OC)C2	TAAR1 agonist 40.2 (no result: OX1R antag-1, OX1R antag-2, CHO parental Ca)
CCCc1cc(=O)oc2c3c(cc(OCC(=O)NCc4ccncc4)c12)OC(C)(C)CC3	TAAR1 antagonist 48.9
CCC(C)c1ccc(NC(=O)c2ccco2)cc1 (stereo not given)	none (no result: OX1R antag-1, OX1R antag-2, CHO parental Ca)
CN1C(=O)[C@H]2[C@@H](c3ccc(C(F)(F)F)cc3)N[C@]3(CCCN(Cc4ccc(Br)cc4)C3=O)[C@H]2C1=O	none (no result: OX1R antag-1, OX1R antag-2, CHO parental Ca)
COc1cccc(/C=C2\SC(=S)N(NS(=O)(=O)c3ccccc3)C2=O)c1OC	OX1R antag-2 49.8
O=C(/C=C\c1cn(-c2ccccc2)nc1-c1ccccc1)Nc1nccs1	TAAR1 antagonist 51.2
Cc1cc(C)c(NC(=O)COC(=O)c2ccc([N+](=O)[O-])s2)c(C)c1	none
N#CC1(NC(=O)COC(=O)c2cc([N+](=O)[O-])ccc2N2CCOCC2)CCCCC1	OX1R antag-2 52
O=C(CCCN1C(=O)/C(=C/c2ccco2)SC1=S)Nc1cccc(C(=O)O)c1	OX1R antag-2 61.1
O=C(COC(=O)c1cnccn1)c1ccc([N+](=O)[O-])cc1	OX1R antag-2 44
Cc1nc(C)c(C(=O)NNC(=O)Nc2ccc(Cl)cc2)s1	none
COc1ccc(NC(=O)c2cc(-c3ccncc3)nc3ccc(Br)cc23)cc1OC	TAAR1 antagonist 53
COc1ccc(-c2nnc(SCC(=O)N3CCc4ccccc4C3)o2)cc1	none
Cc1cccc(OCCSc2nc3c([nH]2)c(=N)ncn3Cc2ccccc2)c1	TAAR1 antagonist 56
COc1ccc(OC)c(NC(=O)CNC(=O)c2ccc([N+](=O)[O-])cc2)c1	none
COc1ccc(C(=O)c2c(-c3ccsc3)oc3ccc(-c4ccc(OC)cc4)cc23)cc1	none
O=C(c1nc2ccc(Cl)cn2c1CN1CCCC1)N1CCc2ccccc2C1	TAAR1 agonist 47
O=C(COc1ccc2ccc(=O)oc2c1)NCCc1c[nH]c2ccc(F)cc12	none
CNc1nc(N/N=C/c2cc3c(cc2[N+](=O)[O-])OCO3)nc(Nc2ccccc2)n1	OX1R antag-2 43.6
CC(=O)N1CCN(C(=O)c2ccc(Cl)c(S(=O)(=O)N3CCc4ccccc43)c2)CC1	none
Cc1ccc(OCC(=O)Nc2ccncc2)cc1C	none (no result: OX1R antag-1, OX1R antag-2, CHO parental Ca)
O=C(NCCc1ccccc1)c1cc(-c2ccc3c(c2)OCO3)on1	TAAR1 agonist 38
O=C(C[n+]1cc2ccccc2c2ccccc21)c1ccccc1	OX1R antag-2 56
COc1ccc(C(=O)CCc2nc3ccccc3s2)cc1	none
Nc1sc(-c2ccccc2)cc1C(=O)NCCc1ccc(Cl)cc1	none (no result: OX1R antag-1, OX1R antag-2, CHO parental Ca)
COc1ccc(S(=O)(=O)N(C)C)cc1NC(=O)CSc1nnc(-c2cccnc2)o1	none
Cc1cccc(NC(=O)c2ccc(N3CCCCC3)c([N+](=O)[O-])c2)n1	none
COC(=O)c1cc2c(c3c4cc(C#N)ccc4n(S(=O)(=O)c4ccc(C)cc4)c13)C(=O)N(C)C2	none (no result: OX1R antag-1, OX1R antag-2, CHO parental Ca)
CN(C(=O)COC(=O)CSc1ccc([N+](=O)[O-])cc1)C1CCS(=O)(=O)C1 (stereo not given)	none
COc1ccc(Cl)cc1C(=O)CSc1nnnn1C1CCCCC1	OX1R antag-2 52, CHO parental Ca 52
Cc1ccc(/C=C/S(=O)(=O)NCC(=O)OCC(=O)N2CC(=O)Nc3ccccc32)cc1	none
COc1ccc(CCNC(=O)c2cc(COc3c(C)cccc3C)on2)c(OC)c1	none
COc1ccccc1N1CCN(c2ccc3c(c2)S(=O)(=O)c2cccc(C(=O)NCc4cccc(F)c4)c2C3=O)CC1	TAAR1 antagonist 53 (no result: OX1R antag-1, OX1R antag-2, CHO parental Ca)
CCOC(=O)N1CCN(c2ncnc3c2[nH]c2ccc(F)cc23)CC1	OX1R antag-1 52, CHO parental Ca 47
O=C(NNC(=O)C1CC1)c1cc2cc3ccccc3nc2s1	OX1R antag-2 54
COC(=O)[C@]12C[C@H](CC(=O)NCc3cccs3)C(=O)N(Cc3ccccc3)C1=C[C@H](C(C)C)O[C@@H]2C1CC1	none (no result: OX1R antag-1, OX1R antag-2, CHO parental Ca)
COc1ccc(/C=C2\CN(Cc3ccccc3)C/C(=C\c3ccc(OC)cc3OC)C2=O)c(OC)c1	TAAR1 antagonist 57
CCOc1ccccc1C(=O)Nc1ccsc1C(=O)OC	OX1R antag-2 69
O=c1oc2ccccc2n1CCn1c2ccccc2c2nc3ccccc3nc21	none
CC(=O)Nc1ccc(S(=O)(=O)NCCC(=O)OCc2csc(CC(=O)Nc3ccccc3C)n2)cc1	none
O=[N+]([O-])c1cc(-c2nc(-c3ccncc3)no2)ccc1Cl	none
CC(C)(C)C(=O)Nc1ccc(C(=O)N/N=C/c2ccccc2OC(=O)c2ccccc2)cc1	TAAR1 antagonist 53
CCN(CC)CCCN=C1N[C@@H](c2cccc(C(F)(F)F)c2)C(C(=O)OC)=C(C)N1CC	none
CCOCCCNC(=O)CCC(=O)NNc1nc2ccccc2c2nc(-c3ccccc3)nn12	OX1R antag-2 53
COc1ccc(C/C(N)=N/OC(=O)C(c2ccccc2)c2ccccc2)cc1OC	OX1R antag-1 53.8
CCOC(=O)N1CCC(N2CCN(S(=O)(=O)c3ccc4ccccc4c3)CC2)CC1	none
Nc1[nH]c(C(=O)c2ccccc2)c(-c2ccccn2)c1C(=O)c1c[nH]c2ccc(F)cc12	none (no result: OX1R antag-1, OX1R antag-2, CHO parental Ca)
Cc1ccc(N2CN(Cc3ccco3)CNC2=S)cc1	none
CCc1nc2ccc(C(=O)Nc3ccc(NC(C)=O)cc3)cn2c1N(C)CCC(C)C	none (no result: OX1R antag-1, OX1R antag-2, CHO parental Ca)
COc1ccc(OC)c(-c2csc(NC(=O)CSc3ccc([N+](=O)[O-])cc3)n2)c1	TAAR1 antagonist 49
O=C(NCC1CCCN1S(=O)(=O)c1cccs1)c1ccccc1F (stereo not given)	none
COc1ccc(-c2csc(NC(=O)C3CCN(c4ncnc5sc(C)c(C)c45)CC3)n2)cc1OC	TAAR1 antagonist 50, OX1R antag-1 45, OX1R antag-2 76, CHO parental Ca 75
O=C1OCC2=Nc3cccc4cccc(c34)N12	none (no result: OX1R antag-1, OX1R antag-2, CHO parental Ca)
